Results as given in ChEMBL document CHEMBL1136545, “Novel thieno oxazine analogues as antihyperglycemic and lipid modulating agents” (2003).
Active and inactive are the calls of the source. No cut-off for these calls is given here.

Legend:
Mus musculus [1] = assay: Percentage reduction of plasma glucose (PG) in db/db mice at 3 mg/kg; No effect; format: functional, organism-based; design: dose 3 mg/kg
Summary of the method: (§1)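 db/db mice were dosed orally at 3 mg/kg for 6 days. Plasma glucose and triglyceride were then measured, and each value is the percentage reduction.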

Mus musculus [2] = assay: Percentage reduction of triglyceride (TG) in db/db mice at 3 mg/kg; No effect; format: functional, organism-based; design: dose 3 mg/kg; summary of the method: as §1
[3] = molecular target: T1, Peroxisome proliferator-activated receptor gamma (Homo sapiens) (UniProt P37231); assay: Compound was tested for activation of peroxisome proliferator-activated receptor gamma activity at 1 uM concentration by transactivation assay
T1 sequence (whole entry): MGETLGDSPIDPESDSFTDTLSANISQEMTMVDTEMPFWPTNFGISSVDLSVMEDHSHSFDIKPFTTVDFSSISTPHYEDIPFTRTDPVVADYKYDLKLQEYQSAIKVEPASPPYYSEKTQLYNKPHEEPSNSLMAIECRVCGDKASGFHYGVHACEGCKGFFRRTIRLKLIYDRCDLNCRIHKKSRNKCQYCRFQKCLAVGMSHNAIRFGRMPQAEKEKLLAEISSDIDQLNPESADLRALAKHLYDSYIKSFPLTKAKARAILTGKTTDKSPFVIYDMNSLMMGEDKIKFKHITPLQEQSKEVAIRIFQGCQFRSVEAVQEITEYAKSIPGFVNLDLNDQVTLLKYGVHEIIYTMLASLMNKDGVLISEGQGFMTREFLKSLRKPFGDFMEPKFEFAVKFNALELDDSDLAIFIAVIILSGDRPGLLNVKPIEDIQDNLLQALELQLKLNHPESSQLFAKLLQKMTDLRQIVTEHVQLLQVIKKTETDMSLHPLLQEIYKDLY
Summary of the method: (§2)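 Cell-based PPAR transactivation assay, with receptor activity expressed as fold activation. Each compound was tested at a single concentration, which differed between the PPARα and PPARγ arms.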

[4] = molecular target: T2, Peroxisome proliferator-activated receptor alpha (Homo sapiens) (UniProt Q07869); assay: Compound was tested for activation of peroxisome proliferator-activated receptor alpha activity at 50 uM concentration by transactivation assay; summary of the method: as §2
T2 sequence (whole entry): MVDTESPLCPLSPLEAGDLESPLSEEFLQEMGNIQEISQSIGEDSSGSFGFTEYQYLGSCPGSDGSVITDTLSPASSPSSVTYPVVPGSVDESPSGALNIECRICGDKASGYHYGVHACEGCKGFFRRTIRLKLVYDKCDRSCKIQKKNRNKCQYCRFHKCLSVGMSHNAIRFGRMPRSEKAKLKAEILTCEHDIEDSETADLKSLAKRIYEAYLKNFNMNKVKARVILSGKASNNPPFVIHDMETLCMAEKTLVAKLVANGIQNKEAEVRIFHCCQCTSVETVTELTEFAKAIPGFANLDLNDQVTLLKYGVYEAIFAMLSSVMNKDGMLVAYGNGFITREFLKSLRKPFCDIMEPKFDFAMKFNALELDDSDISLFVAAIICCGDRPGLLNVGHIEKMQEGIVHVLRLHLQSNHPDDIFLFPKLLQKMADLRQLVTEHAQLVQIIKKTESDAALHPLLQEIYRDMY

Mus musculus [5] = assay: Percentage reduction of triglyceride (TG) in db/db mice at 3 mg/kg; format: functional; summary of the method: as §1
Mus musculus [6] = assay: Percentage reduction of plasma glucose (PG) in db/db mice at 3 mg/kg; format: functional; summary of the method: as §1

Row | Activity [3] | Activity [4] | SMILES | Reduction (Mus musculus [1]) | Reduction (Mus musculus [2]) | Reduction (Mus musculus [5]) [%] | Reduction (Mus musculus [6]) [%]
1 | 1.2 | 0.5 | CCOC(Cc1ccc(OCCN2C(=O)COc3ccsc32)c(OC)c1)C(=O)O (stereo not given) | inactive | inactive |  | 
2 | 1.6 | 5 | CCOC(Cc1cc(Br)c(OCCN2C(=O)COc3ccsc32)c(Br)c1)C(=O)O (stereo not given) | inactive |  | 48 | 
3 | 16 | 8 | CCOC(Cc1ccc(OCCN2C(=O)COc3ccsc32)cc1)C(=O)O (stereo not given) |  |  | 56 | 47
4 | 8 | 1.3 | O=C(O)Cc1ccc(OCCN2C(=O)COc3ccsc32)c(Br)c1 |  |  | 14 | 21
5 | 5 | 0.5 | O=C(O)Cc1ccc(OCCCN2C(=O)COc3ccsc32)cc1 |  | inactive |  | 14
6 | 18 | 1.5 | CCOC(Cc1ccc(OCCN2C(=O)COc3ccsc32)c(C)c1)C(=O)O (stereo not given) |  |  | 19 | 52
7 | 15 | 2 | O=C(O)Cc1cc(Br)c(OCCN2C(=O)COc3ccsc32)c(Br)c1 |  |  | 15 | 43
8 | 14 | 5 | O=C(O)Cc1ccc(OCCN2C(=O)COc3ccsc32)cc1 |  |  | 43 | 39
9 | 1.2 | 8 | CCOC(Cc1ccc(OCCN2C(=O)COc3ccsc32)c(Br)c1)C(=O)O (stereo not given) | inactive |  | 62 | 
10 | 7 | 2.5 | CCOC(Cc1ccc(OCCN2C(=O)COc3ccsc32)c(Cl)c1)C(=O)O (stereo not given) |  |  | 27 | 21
